Reference: ChEMBL document CHEMBL1681666, “Synthesis and in vitro screening of novel N-benzyl aplysinopsin analogs as potential anticancer agents” (2011)

Columns and labels:
Format in all cases: functional
COLO 205 = test: Anticancer activity against human COLO205 cells
Summary of the method: (§1)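 NCI 60-cell human tumour panel (leukemia, lung, colon, CNS, melanoma, ovarian, renal, prostate, breast). A first-stage single-dose screen at 10 µM was run. Compounds giving over 60% growth inhibition in at least eight lines went on to a five-dose response. Effect was plotted against log10 molar concentration per line. GI50 is the concentration giving 50% reduction in net protein increase versus control cells. LC50 is the concentration lethal to 50% of cells.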

M14 = test: Anticancer activity against human M14 cells; summary of the method: as §1
[1] = Anticancer activity against human […] cells; summary of the method: as §1
SF-295 = test: Anticancer activity against human SF295 cells; summary of the method: as §1
NCI-H322M = test: Anticancer activity against human NCI-H322M cells; summary of the method: as §1
SK-MEL-5 = test: Anticancer activity against human SK-MEL-5 cells; summary of the method: as §1
UACC-62 = test: Anticancer activity against human UACC62 cells
Summary of the method: (§2)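 NCI 60-cell-line panel. A single-dose (10 µM) prescreen was run first. Compounds giving over 60% growth inhibition in at least eight lines then went to five-dose response studies. Dose-response curves of effect versus log10 concentration. GI50 is the molar concentration giving a 50% reduction in net protein increase versus control cells. LC50 is the concentration lethal to 50% of cells.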

MDA-MB-468 = test: Anticancer activity against human MDA-MB-468 cells; summary of the method: as §1
SW-620 = test: Anticancer activity against human SW620 cells; summary of the method: as §2
HOP-92 = test: Anticancer activity against human HOP92 cells
Summary of the method: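 NCI 60-cell human tumour panel screen that includes non-small cell lung lines. The first stage used a single 10 µM dose. Compounds reaching more than 60% growth inhibition in at least eight lines went on to five-dose response testing. GI50 and LC50 came from curves of effect against log10 molar concentration. GI50 is the concentration giving a 50% reduction in net protein increase versus control cells.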

SF-268 = test: Anticancer activity against human SF268 cells; summary of the method: as §1
[2] = Anticancer activity against human NCI/ADR cells; conditions: NCI/ADR-RES; summary of the method: as §1
CAKI-1 = test: Anticancer activity against human Caki1 cells; summary of the method: as §1
PC-3 = test: Anticancer activity against human PC3 cells; summary of the method: as §1
EKVX = test: Anticancer activity against human EKVX cells; summary of the method: as §1
OVCAR-8 = test: Anticancer activity against human OVCAR8 cells; summary of the method: as §1
ACHN = test: Anticancer activity against human ACHN cells; summary of the method: as §1
UACC-257 = test: Anticancer activity against human UACC257 cells; summary of the method: as §2
NCI-H460 = test: Anticancer activity against human NCI-H460 cells; summary of the method: as §1
UO-31 = test: Anticancer activity against human UO31 cells; summary of the method: as §2
HCC 2998 = test: Anticancer activity against human HCC2998 cells; summary of the method: as §1
OVCAR-3 = test: Anticancer activity against human OVCAR3 cells; summary of the method: as §1
CCRF-CEM = test: Anticancer activity against human CCRF-CEM cells; summary of the method: as §1
SK-MEL-28 = test: Anticancer activity against human SK-MEL-28 cells; summary of the method: as §1
BT-549 = test: Anticancer activity against human BT549 cells; summary of the method: as §1
TK-10 = test: Anticancer activity against human TK10 cells; summary of the method: as §2
NCI-H226 = test: Anticancer activity against human NCI-H226 cells; summary of the method: as §1
A498 = test: Anticancer activity against human A498 cells; summary of the method: as §1
SF-539 = test: Anticancer activity against human SF539 cells; summary of the method: as §1
[3] = Anticancer activity against human Hs 578T cells; summary of the method: as §1
[4] = read-out: LC50 (the source's name)

In the case of `N=C1NC(=O)/C(=C/c2cn(Cc3ccc(F)cc3)c3ccc(Cl)cc23)S1`, the GI50 (COLO 205) is reported as > 100 µM, the CC50 (COLO 205; [4]) is reported as > 100 µM and the GI50 (M14) is reported as 57.2 µM. The CC50 (M14; [4]) was > 100 µM, the GI50 [1] was > 100 µM and the CC50 [1, 4] was > 100 µM. The GI50 (SF-295) was > 100 µM, the CC50 (SF-295; [4]) was > 100 µM and the GI50 (NCI-H322M) was 71 µM. For the same compound, the CC50 (NCI-H322M; [4]) was > 100 µM, the GI50 (SK-MEL-5) was > 100 µM and the CC50 (SK-MEL-5; [4]) was > 100 µM. The GI50 (UACC-62) was > 100 µM, the CC50 (UACC-62; [4]) was > 100 µM and the GI50 (MDA-MB-468) was > 100 µM. For the same compound, the CC50 (MDA-MB-468; [4]) was > 100 µM, the GI50 (SW-620) was 38.3 µM and the CC50 (SW-620; [4]) was > 100 µM. The GI50 (HOP-92) was > 100 µM, the GI50 (SF-268) was 32 µM and the CC50 (SF-268; [4]) was > 100 µM. The GI50 [2] was > 100 µM, the CC50 [2, 4] was > 100 µM and the GI50 (CAKI-1) was > 100 µM. The CC50 (CAKI-1; [4]) was > 100 µM, the GI50 (PC-3) was 23.6 µM and the CC50 (PC-3; [4]) was > 100 µM. The GI50 (EKVX) was > 100 µM, the CC50 (EKVX; [4]) was > 100 µM and the GI50 (OVCAR-8) was 0.019 µM. The CC50 (OVCAR-8; [4]) was > 100 µM, the GI50 (ACHN) was > 100 µM and the CC50 (ACHN; [4]) was > 100 µM. For the same compound, the GI50 (UACC-257) was 0.013 µM, the CC50 (UACC-257; [4]) was 0.3 µM and the GI50 (NCI-H460) was > 100 µM. For the same compound, the CC50 (NCI-H460; [4]) was > 100 µM, the GI50 (UO-31) was > 100 µM and the CC50 (UO-31; [4]) was > 100 µM. For the same compound, the GI50 (HCC 2998) was > 100 µM, the CC50 (HCC 2998; [4]) was > 100 µM and the GI50 (OVCAR-3) was > 100 µM. For the same compound, the CC50 (OVCAR-3; [4]) was 30.1 µM, the GI50 (CCRF-CEM) was > 100 µM and the CC50 (CCRF-CEM; [4]) was > 100 µM. The GI50 (SK-MEL-28) was > 100 µM, the CC50 (SK-MEL-28; [4]) was > 100 µM and the GI50 (BT-549) was 98.8 µM. For the same compound, the CC50 (BT-549; [4]) was > 100 µM, the GI50 (TK-10) was 5.64 µM and the CC50 (TK-10; [4]) was > 100 µM. The GI50 (NCI-H226) was 80.7 µM, the CC50 (NCI-H226; [4]) was > 100 µM and the GI50 (A498) was 31.5 µM. For the same compound, the CC50 (A498; [4]) was > 100 µM, the GI50 (SF-539) was 4.4 µM and the CC50 (SF-539; [4]) was > 100 µM. For the same compound, the GI50 [3] was 3.67 µM.
